# High-throughput results from PubChem.
# Rows were chosen to be rich in hits. Some 2.6% of all compounds tested hit in one or more screens of this group.
# Platelet DG rel = platelet dense granule release activity; human platelet-rich plasma, SFLLRN dense granule ATP release, luminescence; inhibition, %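 (compounds screened at 7.5 µM in platelet-rich plasma)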; hit rate 0.22% among 300,000;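 active = mean replicate score, as percent of positive control, at or above 50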
# SENP8 block-1 = inhibitors of human SENP8 protease; hit rate 0.64% among 360,000; Q96LD8; AID 602440; recombinant SENP8, Nedd8 substrate fluorescence; inhibition, % at 20 µM; in the data active = inhibition mostly above about 40%, no sharp cut-off; inactive = mostly below about 27%
# Target sequence (Q96LD8 whole entry, looked up): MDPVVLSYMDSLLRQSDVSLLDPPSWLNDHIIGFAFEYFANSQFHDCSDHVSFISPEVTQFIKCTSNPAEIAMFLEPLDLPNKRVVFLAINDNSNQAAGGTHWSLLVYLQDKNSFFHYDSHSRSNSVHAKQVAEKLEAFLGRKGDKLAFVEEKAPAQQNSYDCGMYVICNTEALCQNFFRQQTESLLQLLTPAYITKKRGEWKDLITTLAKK
# SENP6 inh = SENP6 protease inhibition | inhibition, % at 10 µM | hit rate 1.8% among 330,000 | Q9GZR1 | Recombinant SENP6 catalytic domain, aminoluciferin luminescence;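 active = inhibition above about 50% at the single tested dose, limit read from the data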;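 note: plate controls were DMSO wells with enzyme for no effect and DMSO wells lacking enzyme for full effect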
# SENP7 block = inhibitors of human SENP7 protease; recombinant SENP7, Z-RLRGG-aminoluciferin luminescence, 40 min; inhibition, % at 5 µM; Q9BQF6; AID 434973; hit rate 1.5% among 330,000;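 active = inhibition above about 50% at the single test dose, limit read from the data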;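 note: plate controls were DMSO with enzyme for no effect and no enzyme buffer wells for full effect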
# Target sequence (Q9BQF6 706-1050 limits assumed): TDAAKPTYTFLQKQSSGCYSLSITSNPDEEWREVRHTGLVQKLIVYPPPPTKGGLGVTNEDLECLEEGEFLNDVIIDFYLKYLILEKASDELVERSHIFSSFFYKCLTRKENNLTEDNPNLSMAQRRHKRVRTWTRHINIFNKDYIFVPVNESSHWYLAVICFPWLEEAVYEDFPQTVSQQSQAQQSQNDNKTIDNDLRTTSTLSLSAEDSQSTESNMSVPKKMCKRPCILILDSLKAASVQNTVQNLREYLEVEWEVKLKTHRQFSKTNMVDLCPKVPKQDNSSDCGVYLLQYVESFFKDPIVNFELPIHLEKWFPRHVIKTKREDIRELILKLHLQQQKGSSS
# SENP8 block-2 = SENP8 protease inhibition | Q96LD8 | purified SENP8, Z-RLRGG-aminoluciferin cleavage, luminescence | inhibition, % at 10 µM | hit rate 1.2% among 330,000 | AID 2540; in the data active = inhibition above about 50%
# SENP1 FRET inh = SENP1 (human) catalytic domain inhibition. recombinant SENP1 catalytic domain, CyPet-SUMO1-YPet FRET cleavage. inhibition, % at 10 µM. hit rate 0.21% among 360,000. AID 624204;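 active = inhibition at least 30% at 10 µM, raw YFP signal under a set limit, fluorescence ratio 0.5 to 1.5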;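 note: 0% = enzyme with DMSO and 100% = no enzyme wells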
#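 Material – human SENP1 catalytic domain · Input – SENP1 enzyme, 20 pM final · Compound dosing – single concentration of 10 µM compound, 0.5% DMSO final · Timing – enzyme reaction for 50 min at room temperature, dark · Measured by – FRET fluorescence in CFP and YFP emission channels · Control set – no-enzyme wells low, DMSO-plus-enzyme wells high control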
# SENP1 inh conf = SENP1 (human) inhibition, single concentration confirmation. shares compounds with SENP1 FRET inh. recombinant SENP1, CyPet-SUMO1-YPet FRET cleavage. inhibition, % at 10 µM. hit rate 34% among 520. AID 651678; in the data active = inhibition mostly above about 35%, no sharp cut-off; inactive = mostly below about 32%;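 note: 0% = enzyme with DMSO and 100% = no enzyme control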
# SENP1 kin conf = confirmation of human SENP1 SUMO protease inhibitors, kinetic; hit rate 26% among 520; AID 651690; inhibition, % at 10 µM; recombinant SENP1, CyPet-SUMO1-YPet FRET kinetic cleavage; shares compounds with SENP1 FRET inh; in the data active = inhibition mostly above about 32%, no sharp cut-off; inactive = mostly below about 29%;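 note: 0% = DMSO with enzyme and 100% = no enzyme substrate only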
# Numbers without * were called inactive; i = inactive; x = no result shown.
SMILES,Platelet DG rel,SENP8 block-1,SENP6 inh,SENP7 block,SENP8 block-2,SENP1 FRET inh,SENP1 inh conf,SENP1 kin conf
CCN(CC(=O)Nc1cc(Cl)ccc1C)C(=O)CSCc1c(C)noc1C,15,6,-19,8,1,-4,x,x
Cc1cccc(/C=N/n2c(-c3ccccc3)n[nH]c2=S)c1O,2,17,-16,1,5,31*,-6,13
COCCNC(=O)c1cccc2c1C(=O)c1ccc(N3CCOCC3)cc1S2(=O)=O,x,21,-7,-18,-9,73*,58*,40*
O=C1C2=C(SCCS2)C(=O)N1CCCO,7,6,-2,9,3,54*,48*,29
COc1cc(/C=C2\SC(=S)N(CCC(=O)NCCc3ccccc3)C2=O)cc(OC)c1OC,1,23,-8,4,8,35*,13,16
CCC(=O)Nc1ccc(-c2ccc(N3CCC(C)CC3)nn2)cc1,-4,-45,5,1,1,-1,x,x
CCCN(CC(=O)Nc1ccccc1C)C(=O)CCN1C(=O)c2cccc([N+](=O)[O-])c2C1=O,4,15,-10,-3,-3,38*,19,20
CCSC1=N/C(=C\C=C2/Oc3ccccc3N2CC)C(=O)S1,2,33,-33,-1,-6,43*,28,17
COc1ccc(C(=O)Nc2ccc3c(c2)C(=O)c2ccccc2C3=O)cc1OC,20,20,-12,6,5,-1,x,x
COc1cc(/C=N/n2c(SC)nnc(C(C)(C)C)c2=O)ccc1O,-4,25,-22,2,-4,52*,12,8
NC(=S)Nc1cccc(Cl)c1,7,8,-9,0,-1,1,x,x
O=c1[nH]c2cc([N+](=O)[O-])ccc2c2cc(Br)ccc12,x,8,x,x,x,33*,25,14
NC(=O)C1CCN(C(=O)CCn2c(=O)oc3ccccc32)CC1,x,0,-1,-1,-1,33*,4,-4
O=C(N/N=C/c1ccc([N+](=O)[O-])o1)c1cc2ccccc2o1,-4,19,-3,5,1,-5,x,x
COc1ccc(/C=N/Nc2ccc(C(=O)O)cc2)c(OC)c1OC,13,-197,-7,21,7,2,x,x
CCOc1cc([N+](=O)[O-])cc2c1C(=O)Nc1ccccc1O2,-2,16,-13,-2,-9,54*,26,17
Cc1cccc(-n2cnc3sc(C)c(C)c3c2=O)c1,-3,7,6,1,-13,0,x,x
CC(=O)Oc1ccc(/C=C2/SC(=S)N(Cc3ccccc3)C2=O)cc1,0,17,9,6,-1,74*,6,8
COc1cc(SC#N)ccc1N=Cc1c(C)[nH]n(-c2ccc(C)cc2C)c1=O,12,29,7,6,6,67*,38*,34*
Cc1ccc(C)c(-n2sc3ccc(F)cc3c2=O)c1,x,17,-12,6,-1,1,x,x
COc1cc(/C=C/c2ccc3c([N+](=O)[O-])cccc3n2)ccc1OCC(=O)O,13,34,-2,-1,1,54*,26,19
Cc1ccc(-n2nc3cc(C)c(N)cc3n2)cc1,3,i,39,0,13,-4,x,x
CSc1c(C#N)c(N)nc2sc(C(=O)c3ccccc3)c(N)c12,-26,1,-4,2,3,65*,57*,40*
O=C1/C(=C/c2ccc([N+](=O)[O-])cc2)C=C(c2ccccc2)N1c1ccccc1,-1,2,2,2,0,40*,-4,-2
O=C(Nc1cc(F)cc(F)c1)c1ccc(NCCc2ccccc2)c([N+](=O)[O-])c1,1,17,-9,0,-11,38*,36*,36*
SMILES,Platelet DG rel,SENP8 block-1,SENP6 inh,SENP7 block,SENP8 block-2,SENP1 FRET inh,SENP1 inh conf,SENP1 kin conf
O=C(N/N=C/c1ccc(N2CCOCC2)cc1)c1ccc(O)cc1,13,-369,3,5,17,34*,25,17
CNS(=O)(=O)c1cccc(C(=O)Nc2cccc(Cl)c2)c1,x,19,26,17,-10,-1,x,x
CN(C)c1cccc2c(S(=O)(=O)N3CCOCC3)cccc12,2,-324,-3,7,9,41*,10,11
CCCCCCCCn1c2c(c(=N)c3ccccc31)CCC2,-11,-56,-13,0,-10,3,x,x
COc1cc(-c2cnc3c(NC(C)=O)cc(-c4ccc(N5CCN(C)CC5)cc4)cn23)cc(OC)c1OC,x,i,x,x,x,34*,12,-1
CN(C)CCN(C)C1CN(Cc2ccc(F)cc2)S(=O)(=O)C1 (stereo not given),x,10,x,x,x,-5,x,x
COc1ccc(/C=N/NC(=O)c2ccoc2C)cc1COc1c(C)cccc1C,2,24,10,7,4,1,x,x
CCC1CCCCN1CCCNS(=O)(=O)c1ccc2c(c1)oc(=O)n2C (stereo not given),-7,10,-4,2,-1,31*,19,7
CCOC(=O)C1=C(COC(=O)c2ccc3ccccc3c2O)NC(=O)NC1C (stereo not given),x,i,19,-4,-2,38*,2,-1
Nc1cc2c(cc1[N+](=O)[O-])-c1ccccc1C2=NO,x,23,x,x,x,32*,36,11
COc1ccc(N(C)C(=O)Nc2ccc3nsnc3c2)cc1,7,4,x,x,x,56*,8,9
NCCCC[C@H]1CN=C(N)N1CC1CCCCC1,0,5,-19,-5,-3,-1,x,x
Cc1sc(NC(=O)COc2cccc(-n3cnnn3)c2)c(C#N)c1C,3,20,-2,-1,-5,1,x,x
O=C(COC(=O)CNC(=O)c1ccc(Cl)cc1)NC1CCCCCC1,x,17,-2,-4,-4,1,x,x
OC1(C#CCN2CCCC2)c2ccccc2-c2ccccc21,5,16,-11,8,4,0,x,x
O=C(NNC(=O)c1ccc2ccccc2c1O)c1cccs1,0,-196,26,-2,9,-1,x,x
